According to ChEMBL document CHEMBL4028905, “A Unique Approach to Design Potent and Selective Cyclic Adenosine Monophosphate Response Element Binding Protein, Binding Protein (CBP) Inhibitors” (J Med Chem, 2017):
Active and inactive are the calls of the source. The calls are words filed in the database; no cut-off is given here.

Key:
[1] = target: CREB-binding protein/Histone acetyltransferase p300 (Homo sapiens, UniProt Q09472+Q92793); assay: Inhibition of P300/CBP in human MV4-11 cells assessed as reduction in MYC expression after 4 hrs by luminescence based assay; assay type: cell-based
Summary of the method: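 MV-4-11 cells plated at 10,000 per well in RPMI1640 with 10% FBS and 2 mM L-glutamine. Compounds added in DMSO at a final 0.1% and incubated 4 h at 37 °C before MYC expression read-out; EC50 derived.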

[2] = Intrinsic clearance in human liver microsomes at 1 uM in presence of NADPH by LC-MS/MS analysis; assay type: ADME, microsome; conditions: read-out: CLH
[3] = target: Histone acetyltransferase p300 (Homo sapiens) (UniProt Q09472); assay: Binding affinity to human P300 (A1040 to G1161) expressed in bacterial cells by BromoScan assay; assay type: cell-based
[4] = Total clearance in CD-1 mouse at 1 mg/kg, iv or 5 mg/kg, po by LC-MS/MS analysis; assay type: ADME, organism-based; conditions: in vivo
Summary of the method: (§1)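 Female CD-1 mice, 6–9 weeks, 20–35 g, n = 3 per route. Dosing was 1 mg/kg i.v. in PEG400/DMSO/water (35/10/55 v/v) or 5 mg/kg p.o. suspended in 0.5% methylcellulose/0.2% Tween 80. Serial tail-nick blood sampled to 24 h and diluted in K2EDTA water. Analysis by acetonitrile precipitation and LC–MS/MS (MRM, positive ESI); LLOQ 0.001 μM.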

[5] = species on record: Homo sapiens; assay: Selectivity ratio of IC50 for His tagged recombinant BRD4 bromodomain 1 (unknown origin) to IC50 for His tagged recombinant CBP (unknown origin)
[6] = target: T1, Bromodomain-containing protein 7 (Homo sapiens, UniProt Q9NPI1); assay: Binding affinity to human BRD7 (L125 to R254) expressed in mammalian cells by BromoScan assay; assay type: cell-based
T1 sequence (Q9NPI1 whole entry): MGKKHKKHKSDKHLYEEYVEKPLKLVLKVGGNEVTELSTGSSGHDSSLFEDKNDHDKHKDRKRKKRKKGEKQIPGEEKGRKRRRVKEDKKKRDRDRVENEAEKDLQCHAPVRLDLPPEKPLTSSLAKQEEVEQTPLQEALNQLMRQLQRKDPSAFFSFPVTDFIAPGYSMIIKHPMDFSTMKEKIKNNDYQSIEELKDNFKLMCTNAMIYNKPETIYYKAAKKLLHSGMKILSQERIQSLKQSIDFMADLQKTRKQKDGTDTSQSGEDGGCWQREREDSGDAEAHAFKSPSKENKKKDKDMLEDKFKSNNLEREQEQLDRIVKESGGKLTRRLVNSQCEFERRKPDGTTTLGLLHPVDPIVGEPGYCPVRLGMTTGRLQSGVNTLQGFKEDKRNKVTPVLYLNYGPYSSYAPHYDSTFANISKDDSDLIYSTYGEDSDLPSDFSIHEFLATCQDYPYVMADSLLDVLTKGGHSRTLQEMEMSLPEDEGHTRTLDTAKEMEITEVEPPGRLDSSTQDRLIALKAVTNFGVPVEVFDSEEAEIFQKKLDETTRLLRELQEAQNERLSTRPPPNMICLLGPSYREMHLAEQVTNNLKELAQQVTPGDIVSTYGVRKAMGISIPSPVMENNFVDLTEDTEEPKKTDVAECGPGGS

[7] = target: Bromodomain-containing protein 4 (Homo sapiens, UniProt O60885); assay: Inhibition of His tagged recombinant BRD4 bromodomain 1 (unknown origin) by TR-FRET assay
Summary of the method: (§2)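 Recombinant His-tagged bromodomains purified by Ni affinity, tag removed with thrombin, checked by mass spectrometry. Assay is TR-FRET competition against a biotinylated small-molecule ligand. Normalized inhibition vs concentration fit to 4-parameter Hill equation; […] for optimization.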

[8] = target: T2, CREB-binding protein (Homo sapiens, UniProt Q92793); assay: Binding affinity to human CBP (R1081 to G1197) expressed in bacterial cells by BromoScan assay; assay type: cell-based
[9] = Half life in CD-1 mouse at 1 mg/kg, iv by LC-MS/MS analysis; assay type: ADME, organism-based; conditions: in vivo; summary of the method: as §1
[10] = Intrinsic clearance in mouse liver microsomes at 1 uM in presence of NADPH by LC-MS/MS analysis; assay type: ADME, microsome; conditions: read-out: CLH
[11] = Volume of distribution at steady state in CD-1 mouse at 1 mg/kg, iv or 5 mg/kg, po by LC-MS/MS analysis; assay type: ADME, organism-based; conditions: in vivo, read-out: Vdss; summary of the method: as §1
[12] = Oral bioavailability in CD-1 mouse at 5 mg/kg by LC-MS/MS analysis; assay type: ADME, organism-based; conditions: in vivo; summary of the method: as §1
[13] = target: T3, Bromodomain-containing protein 9 (Homo sapiens, UniProt Q9H8M2); assay: Binding affinity to human BRD9 (R130 to V259) expressed in bacterial cells by BromoScan assay; assay type: cell-based
T3 sequence (Q9H8M2 whole entry): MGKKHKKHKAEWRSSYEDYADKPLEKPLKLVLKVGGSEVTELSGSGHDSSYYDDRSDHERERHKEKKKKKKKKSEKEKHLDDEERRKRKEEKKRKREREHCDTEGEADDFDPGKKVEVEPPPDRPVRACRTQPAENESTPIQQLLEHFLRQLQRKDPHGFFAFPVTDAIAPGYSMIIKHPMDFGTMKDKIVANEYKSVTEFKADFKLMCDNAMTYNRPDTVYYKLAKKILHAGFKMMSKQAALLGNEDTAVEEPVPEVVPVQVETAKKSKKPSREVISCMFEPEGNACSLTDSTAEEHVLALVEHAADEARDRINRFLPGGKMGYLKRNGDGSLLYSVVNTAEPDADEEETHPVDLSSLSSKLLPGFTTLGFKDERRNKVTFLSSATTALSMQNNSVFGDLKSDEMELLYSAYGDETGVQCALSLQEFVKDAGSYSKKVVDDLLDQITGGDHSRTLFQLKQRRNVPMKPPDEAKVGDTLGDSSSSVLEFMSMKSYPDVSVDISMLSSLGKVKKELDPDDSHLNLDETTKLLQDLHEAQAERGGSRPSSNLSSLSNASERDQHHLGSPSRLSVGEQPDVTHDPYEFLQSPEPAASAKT

[14] = target: Bromodomain-containing protein 3 (Homo sapiens, UniProt Q15059); assay: Binding affinity to human BRD3 bromodomain 2 (G306 to P416) expressed in bacterial cells by BromoScan assay; assay type: cell-based
[15] = target: T2, CREB-binding protein; assay: Inhibition of His tagged recombinant CBP (unknown origin) by TR-FRET assay; summary of the method: as §2
[16] = Intrinsic clearance in rat liver microsomes at 1 uM in presence of NADPH by LC-MS/MS analysis; assay type: ADME, microsome; conditions: read-out: CLH
[17] = target: T4, Transcription intermediary factor 1-alpha (Homo sapiens, UniProt O15164); assay: Binding affinity to human TRIM24 (G862 to E980) expressed in bacterial cells by BromoScan assay; assay type: cell-based
T4 sequence (O15164 whole entry): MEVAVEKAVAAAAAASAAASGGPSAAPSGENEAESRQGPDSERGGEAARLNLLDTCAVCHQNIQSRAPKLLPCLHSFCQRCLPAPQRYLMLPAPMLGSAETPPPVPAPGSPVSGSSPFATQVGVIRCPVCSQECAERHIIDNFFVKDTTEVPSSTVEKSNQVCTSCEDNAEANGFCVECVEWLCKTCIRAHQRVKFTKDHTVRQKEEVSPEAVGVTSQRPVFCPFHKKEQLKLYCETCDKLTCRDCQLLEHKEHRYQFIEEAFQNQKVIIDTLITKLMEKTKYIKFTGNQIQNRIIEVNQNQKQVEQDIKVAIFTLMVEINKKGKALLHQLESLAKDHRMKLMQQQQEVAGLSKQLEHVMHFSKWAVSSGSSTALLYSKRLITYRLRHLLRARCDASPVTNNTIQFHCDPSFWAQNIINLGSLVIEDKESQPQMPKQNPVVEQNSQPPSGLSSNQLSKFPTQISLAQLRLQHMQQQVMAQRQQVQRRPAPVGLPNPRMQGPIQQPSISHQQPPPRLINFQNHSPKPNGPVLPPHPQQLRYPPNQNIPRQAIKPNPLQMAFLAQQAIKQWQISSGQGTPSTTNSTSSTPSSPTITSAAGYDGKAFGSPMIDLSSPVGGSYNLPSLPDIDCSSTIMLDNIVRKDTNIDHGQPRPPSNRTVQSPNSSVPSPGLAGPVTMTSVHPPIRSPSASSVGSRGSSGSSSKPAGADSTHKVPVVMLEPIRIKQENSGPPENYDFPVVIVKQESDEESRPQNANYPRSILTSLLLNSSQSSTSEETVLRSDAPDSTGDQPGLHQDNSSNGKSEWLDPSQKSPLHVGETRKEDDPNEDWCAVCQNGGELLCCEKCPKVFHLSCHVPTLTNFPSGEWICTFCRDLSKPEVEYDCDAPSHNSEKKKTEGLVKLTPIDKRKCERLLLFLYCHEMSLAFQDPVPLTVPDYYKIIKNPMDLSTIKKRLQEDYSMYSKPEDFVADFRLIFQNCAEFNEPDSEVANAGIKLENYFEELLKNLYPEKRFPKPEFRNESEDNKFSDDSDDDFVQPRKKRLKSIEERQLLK

Bromodomain-containing protein 3, sequence (Q15059 whole entry): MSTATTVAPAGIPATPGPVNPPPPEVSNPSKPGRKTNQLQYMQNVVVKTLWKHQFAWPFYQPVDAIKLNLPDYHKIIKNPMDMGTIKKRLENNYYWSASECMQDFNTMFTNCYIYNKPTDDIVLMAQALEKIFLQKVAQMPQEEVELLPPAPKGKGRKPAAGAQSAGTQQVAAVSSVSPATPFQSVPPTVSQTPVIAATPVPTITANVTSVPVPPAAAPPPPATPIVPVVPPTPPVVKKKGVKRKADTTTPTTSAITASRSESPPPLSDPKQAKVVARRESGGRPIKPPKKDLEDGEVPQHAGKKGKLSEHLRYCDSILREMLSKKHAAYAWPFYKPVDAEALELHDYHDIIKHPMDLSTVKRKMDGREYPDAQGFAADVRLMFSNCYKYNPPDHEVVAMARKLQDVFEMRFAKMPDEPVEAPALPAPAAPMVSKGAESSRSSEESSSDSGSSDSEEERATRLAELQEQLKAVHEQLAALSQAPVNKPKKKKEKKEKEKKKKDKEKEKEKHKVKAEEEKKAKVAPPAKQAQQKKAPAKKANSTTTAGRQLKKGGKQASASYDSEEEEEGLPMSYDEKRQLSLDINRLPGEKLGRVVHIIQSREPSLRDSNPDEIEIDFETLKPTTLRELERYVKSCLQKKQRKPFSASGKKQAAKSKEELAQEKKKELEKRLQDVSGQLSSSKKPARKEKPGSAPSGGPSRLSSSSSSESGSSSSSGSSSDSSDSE
Histone acetyltransferase p300 (Homo sapiens), sequence (Q09472 whole entry): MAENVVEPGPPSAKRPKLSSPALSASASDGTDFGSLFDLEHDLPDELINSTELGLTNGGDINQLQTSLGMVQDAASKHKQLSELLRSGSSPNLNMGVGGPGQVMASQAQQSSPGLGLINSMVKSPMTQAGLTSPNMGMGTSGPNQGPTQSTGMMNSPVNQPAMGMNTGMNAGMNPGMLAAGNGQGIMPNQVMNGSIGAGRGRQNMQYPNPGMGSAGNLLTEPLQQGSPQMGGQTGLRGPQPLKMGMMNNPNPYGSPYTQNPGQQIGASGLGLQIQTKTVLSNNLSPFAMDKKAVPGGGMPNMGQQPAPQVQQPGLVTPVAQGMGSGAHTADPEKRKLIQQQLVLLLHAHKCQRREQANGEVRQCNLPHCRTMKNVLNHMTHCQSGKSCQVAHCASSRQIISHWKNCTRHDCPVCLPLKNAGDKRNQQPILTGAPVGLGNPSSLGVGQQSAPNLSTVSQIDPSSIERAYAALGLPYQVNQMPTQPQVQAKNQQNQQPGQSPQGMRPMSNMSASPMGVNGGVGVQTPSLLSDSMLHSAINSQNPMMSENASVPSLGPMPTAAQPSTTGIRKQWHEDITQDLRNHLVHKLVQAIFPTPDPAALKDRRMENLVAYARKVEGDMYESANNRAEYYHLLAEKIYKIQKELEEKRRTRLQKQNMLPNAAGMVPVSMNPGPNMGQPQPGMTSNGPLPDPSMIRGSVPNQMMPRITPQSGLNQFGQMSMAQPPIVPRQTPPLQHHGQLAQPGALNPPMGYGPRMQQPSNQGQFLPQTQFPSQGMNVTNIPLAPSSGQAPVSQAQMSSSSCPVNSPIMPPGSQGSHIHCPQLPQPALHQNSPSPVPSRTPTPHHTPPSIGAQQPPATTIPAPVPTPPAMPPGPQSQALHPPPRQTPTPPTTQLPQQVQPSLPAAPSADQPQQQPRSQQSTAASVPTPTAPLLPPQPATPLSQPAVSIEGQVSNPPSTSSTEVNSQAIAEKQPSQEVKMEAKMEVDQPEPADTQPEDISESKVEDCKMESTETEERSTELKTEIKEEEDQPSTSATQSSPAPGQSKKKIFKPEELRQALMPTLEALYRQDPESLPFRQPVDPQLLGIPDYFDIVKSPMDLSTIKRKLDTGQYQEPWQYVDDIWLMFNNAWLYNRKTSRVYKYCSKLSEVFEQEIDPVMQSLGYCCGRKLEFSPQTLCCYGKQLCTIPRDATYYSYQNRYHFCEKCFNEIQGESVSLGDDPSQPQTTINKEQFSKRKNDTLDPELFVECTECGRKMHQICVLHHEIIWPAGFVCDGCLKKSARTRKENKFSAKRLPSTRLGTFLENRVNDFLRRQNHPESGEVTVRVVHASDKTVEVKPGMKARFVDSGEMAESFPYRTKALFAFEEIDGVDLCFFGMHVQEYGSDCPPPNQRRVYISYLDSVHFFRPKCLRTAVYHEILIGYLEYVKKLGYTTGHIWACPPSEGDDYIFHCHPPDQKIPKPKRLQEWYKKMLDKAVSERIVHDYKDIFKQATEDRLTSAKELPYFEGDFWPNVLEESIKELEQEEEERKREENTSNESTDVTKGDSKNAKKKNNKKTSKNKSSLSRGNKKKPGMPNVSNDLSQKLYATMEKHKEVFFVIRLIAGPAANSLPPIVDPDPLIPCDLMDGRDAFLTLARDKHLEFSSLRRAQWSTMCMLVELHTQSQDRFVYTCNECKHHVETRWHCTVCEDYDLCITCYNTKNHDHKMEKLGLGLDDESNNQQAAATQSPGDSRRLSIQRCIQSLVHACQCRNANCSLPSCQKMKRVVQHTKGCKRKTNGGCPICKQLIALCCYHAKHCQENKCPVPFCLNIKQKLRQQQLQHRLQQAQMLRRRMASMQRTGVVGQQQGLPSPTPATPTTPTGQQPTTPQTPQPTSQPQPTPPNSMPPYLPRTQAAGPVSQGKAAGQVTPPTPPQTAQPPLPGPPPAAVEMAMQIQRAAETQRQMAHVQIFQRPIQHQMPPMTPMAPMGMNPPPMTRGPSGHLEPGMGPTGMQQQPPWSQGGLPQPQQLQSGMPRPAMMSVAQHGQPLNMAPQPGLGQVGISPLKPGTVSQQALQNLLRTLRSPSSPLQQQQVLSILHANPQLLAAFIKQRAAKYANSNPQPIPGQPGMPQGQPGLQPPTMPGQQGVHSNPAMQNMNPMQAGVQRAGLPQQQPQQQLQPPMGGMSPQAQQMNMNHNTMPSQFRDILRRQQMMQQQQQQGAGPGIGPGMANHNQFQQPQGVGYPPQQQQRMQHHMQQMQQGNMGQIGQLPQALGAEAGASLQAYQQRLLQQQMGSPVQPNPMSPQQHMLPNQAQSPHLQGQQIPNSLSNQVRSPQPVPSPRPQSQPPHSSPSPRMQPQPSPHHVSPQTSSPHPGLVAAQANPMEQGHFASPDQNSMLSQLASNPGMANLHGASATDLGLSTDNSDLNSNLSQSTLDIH

- EC50 [1]: 53 nM
- CLint scaled at 1 µM [2]: 13 mL/min/kg
- Activity [3]: Active
- clearance [4]: 18.2 mL/min/kg
- Ratio IC50 [5]: 1050
- Kd [6]: > 10000 nM
- IC50 [7]: 2300 nM
- Activity [8]: Active
- half-life [9]: 1.3 h
- CLint scaled at 1 µM [10]: 50 mL/min/kg
- Vd [11]: 1.9 L/kg
- bioavailability [12]: 52%
- Kd [13]: > 10000 nM
- Kd [14]: > 10000 nM
- IC50 [15]: 2.2 nM
- CLint scaled at 1 µM [16]: 25 mL/min/kg
- Kd [17]: > 10000 nM
Structure (SMILES): CNC(=O)c1c[nH]c2c(C(C)C)nc(N3CCCc4cc(-c5cnn(C)c5)c(C(F)F)cc43)cc12
